Assay results published in ChEMBL document CHEMBL3102843, “Synthesis and antifungal activity of substituted 2,4,6-pyrimidinetrione carbaldehyde hydrazones” (Bioorg Med Chem, 2014).
In brackets after ≈: the same amount, converted by molar mass. Activity calls are given as the source filed them. Unless noted, the calls are words filed in the database; no cut-off is given here.

Legend:
Candida albicans [1] = test: Antifungal activity against Candida albicans ATCC 10231 at 125 ug/ml after 48 to 72 hrs by broth microdilution method; format: functional, organism-based
How it was run: (§1)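 Broth microdilution per NCCLS. Inocula come from 5–7 colonies on YM agar, suspended in sterile water and adjusted to 0.5 McFarland at 530 nm (stock 1×10⁶–5×10⁶ cells/mL), then diluted 1:50 in HEPES-buffered RPMI 1640. Compounds in DMSO (final ≤1%) are added as a 10-fold dilution into the suspension. Plates run 48–72 h at 35 °C, humid. Growth is scored visually; the endpoint is ≥80% reduction versus drug-free wells.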

Nakaseomyces glabratus [2] = test: Antifungal activity against Candida glabrata ATCC 48435 at 125 ug/ml after 48 to 72 hrs by broth microdilution method; format: functional, organism-based; how it was run: as §1
[3] = Cytotoxicity against african green monkey Vero cells assessed as cell viability at 8 to 800 ug/ml after 24 hrs by MTT assay; format: cell-based; conditions: chlorocebus sabaeus, read-out: Activity
How it was run: (§2)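 MTT (tetrazolium) assay in Vero and HepG2 cells. Cells were pre-grown 24 h at 37 °C/5% CO₂ in DMEM with 10% FBS. Compounds diluted in media at the fungal MIC and at 5×, 10× and 100× MIC, then exposed 24 h. Dye was added for 1–4 h, then stop solution for 1 h at RT; A570 read. Viability was taken as % of 1% DMSO no-drug wells, with 0.1% saponin as death control. Triplicate, mean ± SD.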

HepG2 [4] = test: Cytotoxicity against human HepG2 cells assessed as cell viability at 8 to 800 ug/ml after 24 hrs by MTT assay; format: cell-based; conditions: hepg2, 24 h; how it was run: as §2
Nakaseomyces glabratus [5] = test: Antifungal activity against Candida glabrata ATCC 48435 after 48 to 72 hrs by broth microdilution method; format: functional
How it was run: (§3)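 Broth microdilution per NCCLS. Organisms were subcultured on Sabouraud agar. Inoculum was 5–7 colonies from YM agar in sterile water, adjusted to 0.5 McFarland at 530 nm (1–5×10⁶ cells/mL stock), held 30 min at RT, then diluted 1:50 in HEPES-buffered RPMI 1640. DMSO stocks were twofold-diluted, with final DMSO ≤1%. Plates ran 48–72 h at 35 °C, humid. MIC is the lowest concentration giving ≥80% growth reduction vs drug-free wells, scored visually. Fluconazole or amphotericin B ran as drug control.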

Candida albicans [6] = test: Antifungal activity against Candida albicans ATCC 10231 at 8 ug/ml after 48 to 72 hrs by broth microdilution method; format: functional
Candida albicans [7] = test: Antifungal activity against Candida albicans ATCC 10231 after 48 to 72 hrs by broth microdilution method; format: functional; how it was run: as §3
Nakaseomyces glabratus [8] = test: Antifungal activity against Candida glabrata ATCC 48435 at 62 ug/ml after 48 to 72 hrs by broth microdilution method; format: functional
HepG2 [9] = test: Cytotoxicity against human HepG2 cells assessed as cell viability at 2 to 200 ug/ml after 24 hrs by MTT assay; format: cell-based; conditions: hepg2, 24 h; how it was run: as §2
Nakaseomyces glabratus [10] = test: Antifungal activity against Candida glabrata CS 177.93 at 0.195 to 100 uM after 24 to 48 hrs in presence of 2% glucose; format: functional, organism-based
How it was run: (§4)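 Cells grown overnight in YPD at 30 °C, washed, then seeded at ~10³ cells/well (10⁴ cells/mL) in YPD (2% glucose), YPG (3% glycerol) or YPE (3% ethanol), pH 6.5. Drug at 0 and 0.195–100, final DMSO 0.5%. Two repeat experiments.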

Candida albicans [11] = test: Antifungal activity against Candida albicans SC5314 at 0.195 to 100 uM after 24 to 48 hrs in presence of 3% ethanol; format: functional, organism-based; how it was run: as §4
[12] = Cytotoxicity against african green monkey Vero cells assessed as cell viability at 10 times MIC80 for fungus after 24 hrs by MTT assay; format: cell-based; conditions: chlorocebus sabaeus, read-out: Activity; how it was run: as §2
Candida albicans [13] = test: Antifungal activity against Candida albicans SC5314 at 0.195 to 100 uM after 24 to 48 hrs in presence of 3% glycerol; format: functional, organism-based; how it was run: as §4
Candida albicans [14] = test: Antifungal activity against Candida albicans; format: functional, organism-based; how it was run: as §3
Nakaseomyces glabratus [15] = test: Antifungal activity against Candida glabrata CS 177.93 at 0.195 to 100 uM after 24 to 48 hrs in presence of 3% ethanol; format: functional, organism-based; how it was run: as §4
Nakaseomyces glabratus [16] = test: Antifungal activity against Candida glabrata CS 177.93 at 0.195 to 100 uM after 24 to 48 hrs in presence of 3% glycerol; format: functional, organism-based; how it was run: as §4
Candida albicans [17] = test: Antifungal activity against Candida albicans SC5314 at 0.195 to 100 uM after 24 to 48 hrs in presence of 2% glucose; format: functional, organism-based; how it was run: as §4
Candida albicans [18] = test: Antifungal activity against Candida albicans ATCC 10231 at 62 ug/ml after 48 to 72 hrs by broth microdilution method; format: functional
[19] = Cytotoxicity against african green monkey Vero cells assessed as cell viability at 2 to 200 ug/ml after 24 hrs by MTT assay; format: cell-based; conditions: chlorocebus sabaeus, read-out: Activity; how it was run: as §2

Compound | Activity (Candida albicans [1]) | Activity (Nakaseomyces glabratus [2]) | MIC80 (Nakaseomyces glabratus [5]) | MIC80 (Candida albicans [7]) | other results
O=C1NC(=O)C(Cc2ccc3ccccc3c2)C(=O)N1 | inactive | inactive | – | – | –
CN1C(=O)C(C(=O)c2ccc([N+](=O)[O-])cc2)C(=O)N(C)C1=O | inactive | inactive | – | – | –
O=C1NC(=O)C(Cc2ccc(O)cc2)C(=O)N1 | inactive | inactive | – | – | –
CCCCN1C(=O)NC(=O)C(C(=O)c2ccc(OC)cc2)C1=O (stereo not drawn) | inactive | inactive | – | – | –
O=C1NC(=O)N(c2ccccc2)C(=O)C1CC1CCC(O)CC1 (stereo not drawn) | inactive | inactive | – | – | –
CN1C(=O)C(CCCc2ccccc2)C(=O)N(C)C1=O | inactive | inactive | – | – | –
O=C1NC(=O)C(C(=O)c2ccccc2)C(=O)N1 | inactive | inactive | – | – | –
CN1C(=O)C(C(=O)c2ccc(O)cc2)C(=O)N(C)C1=O | inactive | inactive | – | – | –
CCCCCCCC1C(=O)NC(=O)NC1=O | inactive | inactive | – | – | –
O=C1NC(=O)C(C(=O)c2ccc(O)cc2)C(=O)N1 | inactive | inactive | – | – | –
O=C1NC(=O)C(CCCc2ccccc2)C(=O)N1 | inactive | inactive | – | – | –
CN1C(=O)NC(=O)C(C(=O)c2ccccc2)C1=O (stereo not drawn) | inactive | inactive | – | – | –
CC(C)C1C(=O)NC(=O)N(c2ccccc2)C1=O (stereo not drawn) | inactive | inactive | – | – | –
O=C1NC(=O)C(C(=O)c2cc([N+](=O)[O-])cc([N+](=O)[O-])c2)C(=O)N1 | inactive | inactive | – | – | –
CCCCN1C(=O)NC(=O)C(C(=O)c2ccc(O)cc2)C1=O (stereo not drawn) | inactive | inactive | – | – | –
CN1C(=O)C(/C=N/c2ccccc2O)C(=O)N(C)C1=O | – | – | inactive | 8 µg/mL (≈ 29.1 µM) | viability at 24 h [3]: 35%; Activity (HepG2 [4]): Toxic; inhibition at 8 µg/mL (Candida albicans [6]): < 50%
O=C1NC(=O)C(Cc2ccccc2)(Cc2ccccc2)C(=O)N1 | inactive | inactive | – | – | –
O=C1NC(=O)C(C(=O)c2ccc([N+](=O)[O-])cc2)C(=O)N1 | inactive | inactive | – | – | –
COc1ccc(C(=O)N/N=C/C2C(=O)NC(=O)NC2=O)cc1 | – | – | 62 µg/mL (≈ 204 µM) | inactive | inhibition at 62 µg/mL (Nakaseomyces glabratus [8]): < 50%
O=C1NC(=O)C(/C=N/Nc2ccc([N+](=O)[O-])cc2)C(=O)N1 | – | – | 1 µg/mL (≈ 3.43 µM) | 2 µg/mL (≈ 6.87 µM) | Activity (HepG2 [9]): Toxic; Activity (Nakaseomyces glabratus [10]): Active; Activity (Candida albicans [11]): Active; viability at 24 h [12]: 80%; Activity (Candida albicans [13]): Active; Activity (Candida albicans [14]): Dose-dependent effect; Activity (Nakaseomyces glabratus [15]): Active; Activity (Nakaseomyces glabratus [16]): Active; Activity (Candida albicans [17]): Active
CN1C(=O)C(/C=N/NC(=O)c2ccc([N+](=O)[O-])cc2)C(=O)N(C)C1=O | – | – | 125 µg/mL (≈ 360 µM) | 62 µg/mL (≈ 179 µM) | inhibition at 62 µg/mL (Candida albicans [18]): < 50%
O=CC1C(=O)NC(=O)NC1=O | inactive | inactive | – | – | –
COc1ccc(C(=O)C2C(=O)NC(=O)NC2=O)cc1 | inactive | inactive | – | – | –
O=C1NC(=O)C(/C=N/c2ccccc2O)C(=O)N1 | – | – | inactive | 8 µg/mL (≈ 32.4 µM) | inhibition at 8 µg/mL (Candida albicans [6]): < 50%
COc1ccc(C(=O)N/N=C/C2C(=O)N(C)C(=O)N(C)C2=O)cc1 | – | – | 31 µg/mL (≈ 93.3 µM) | 62 µg/mL (≈ 187 µM) | inhibition at 62 µg/mL (Candida albicans [18]): < 50%
C/C(=N\Nc1ccccc1)C1C(=O)N(C)C(=O)N(C)C1=O | – | – | 2 µg/mL (≈ 6.94 µM) | 2 µg/mL (≈ 6.94 µM) | Activity (HepG2 [9]): Toxic; viability at 24 h [19]: 35%
O=C1NC(=O)C(C2CCCCC2)C(=O)N1 | inactive | inactive | – | – | –

Compound | Activity (Candida albicans [1]) | Activity (Nakaseomyces glabratus [2]) | MIC80 (Nakaseomyces glabratus [5]) | MIC80 (Candida albicans [7]) | other results
CN1C(=O)C(/C=N/Nc2ccc([N+](=O)[O-])cc2)C(=O)N(C)C1=O | – | – | 2 µg/mL (≈ 6.26 µM) | 2 µg/mL (≈ 6.26 µM) | Activity (HepG2 [9]): Toxic; viability at 24 h [12]: 80%
O=C1NC(=O)N(c2ccccc2)C(=O)C1C(=O)c1ccc(O)cc1 (stereo not drawn) | inactive | inactive | – | – | –
CN(C)c1ccc(CC2(Cc3ccc(N(C)C)cc3)C(=O)NC(=O)NC2=O)cc1 | inactive | inactive | – | – | –
CC(=O)C1C(=O)NC(=O)N(c2ccccc2)C1=O (stereo not drawn) | inactive | inactive | – | – | –
COc1ccc(C(=O)C2C(=O)N(C)C(=O)N(C)C2=O)cc1 | inactive | inactive | – | – | –
O=C1NC(=O)C(C(=O)c2cccc([N+](=O)[O-])c2)C(=O)N1 | inactive | inactive | – | – | –
O=C1NC(=O)C(CC2CCC(O)CC2)C(=O)N1 (stereo not drawn) | inactive | inactive | – | – | –
CN(C)c1ccc(CC2(CCCc3ccccc3)C(=O)NC(=O)NC2=O)cc1 | inactive | inactive | – | – | –
CC(=O)C1C(=O)NC(=O)NC1=O | inactive | inactive | – | – | –
CN1C(=O)C(C(=O)c2cc([N+](=O)[O-])cc([N+](=O)[O-])c2)C(=O)N(C)C1=O | inactive | inactive | – | – | –
CN1C(=O)C(/C=N/Nc2ccccc2)C(=O)N(C)C1=O | – | – | 2 µg/mL (≈ 7.29 µM) | 4 µg/mL (≈ 14.6 µM) | Activity (HepG2 [9]): Toxic; viability at 24 h [12]: 80%
CN1C(=O)C(C(=O)c2ccccc2)C(=O)N(C)C1=O | inactive | inactive | – | – | –
COC(=O)N/N=C/C1C(=O)N(C)C(=O)N(C)C1=O | – | – | inactive | inactive | –
CN1C(=O)NC(=O)C(C=O)C1=O (stereo not drawn) | inactive | inactive | – | – | –
CN1C(=O)C(/C=N/c2ccncc2)C(=O)N(C)C1=O | – | – | inactive | inactive | –
CN/N=C/C1C(=O)N(C)C(=O)N(C)C1=O | – | – | 125 µg/mL (≈ 589 µM) | 62 µg/mL (≈ 292 µM) | inhibition at 62 µg/mL (Candida albicans [18]): < 50%
COc1cc(OC)c(C=C2C(=O)N(C)C(=O)N(C)C2=O)c(OC)c1 | – | – | inactive | inactive | –
CN1C(=O)C(C(=O)c2cccnc2)C(=O)N(C)C1=O | inactive | inactive | – | – | –
O=C1NC(=O)C(/C=N/c2nnc[nH]2)C(=O)N1 | – | – | inactive | inactive | –
C/C(=N\Nc1ccc([N+](=O)[O-])cc1)C1C(=O)NC(=O)NC1=O | – | – | 2 µg/mL (≈ 6.55 µM) | 2 µg/mL (≈ 6.55 µM) | Activity (HepG2 [9]): Toxic; viability at 24 h [19]: 35%
O=C1NC(=O)C(=Cc2ccco2)C(=O)N1 | – | – | inactive | inactive | –
CN1C(=O)C(C(=O)c2cccc([N+](=O)[O-])c2)C(=O)N(C)C1=O | inactive | inactive | – | – | –
COc1ccc(C=C2C(=O)N(C)C(=O)N(C)C2=O)c(OC)c1OC | – | – | inactive | inactive | –
O=C1NC(=O)C(/C=N/c2ccc(-c3ccccc3)cc2)C(=O)N1 | – | – | inactive | inactive | –
O=C1NC(=O)C(=Cc2ccc3ccccc3c2)C(=O)N1 | – | – | inactive | 125 µg/mL (≈ 469 µM) | –
O=C1NC(=O)C(CCCC2CCCCC2)C(=O)N1 | inactive | inactive | – | – | –
C/C(=N\NC(=O)c1ccccc1)C1C(=O)NC(=O)NC1=O | – | – | inactive | inactive | –
